Assays:
[1] = tested on: NTERA-2 teratocarcinoma xenografts; experiment: Teratocarcinoma xenograft, daily intraperitoneal injections; assay type: in vivo, mice
Summary of the method: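 Six-week-old female […] BALB/c nude mice were injected subcutaneously in the lower right flank with 200 μL of 50% Matrigel holding 2 million NTERA-2 or 5 million GCT27D.C1 cells (eight mice per model). Once tumors were palpable, mice received 40 mg/kg test compound i.p. daily (DMSO solution diluted in sunflower oil to 200 μL) or vehicle. Tumor volume was calculated as length × width² × 0.5 from calipers, TGI was calculated, and body weight was tracked. Tumors were harvested 15 days later.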

[2] = tested on: H108 normal skin fibroblast; experiment: Cellular ATP level; assay type: cell-based, human; conditions: read-out: IC50 ATP
Summary of the method: (§1)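 Cellular ATP was measured with a CellTiter-Glo luminescence viability assay after exposure to a concentration range of test compound. IC50 is the average of three independent assays. Mean IC50s across differentiated or human pluripotent lines, and their ratio, are derived from the per-line values.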

WA09/H9 ESC [3] = experiment: Cellular ATP level; assay type: cell-based, human; conditions: read-out: IC50 ATP
Summary of the method: as §1

NTERA-2 ECC = experiment: Cellular ATP level; assay type: cell-based, human; conditions: read-out: IC50 ATP
Summary of the method: as §1

WA01/H1 ESC [4] = experiment: Cells with <2N DNA by FACS of permeabilized cells stained with PI; assay type: cell-based, human; conditions: read-out: IC50 DNA (50% of cells with <2N DNA)
Summary of the method: (§2)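 Cells were exposed to a range of test compound concentrations alongside vehicle (DMSO) controls. They were then permeabilized, stained with propidium iodide, and DNA content was read by flow cytometry. IC50 is the concentration at which 50% of cells hold <2N DNA, from 3 independent repetitions with SEM. Line averages and differentiated/pluripotent ratios are derived from these IC50s. NTERA-2 was also run as a time course at 5 μM, normalized to vehicle at each time point.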

TERA-2 ECC [5] = experiment: Cellular ATP level; assay type: cell-based, human; conditions: read-out: IC50 ATP
Summary of the method: as §1

[6] = tested on: VeroE6 normal kidney epithelial; experiment: Live cells / PCD by FACS of nonpermeabilized cells stained with annexin-V and PI; assay type: cell-based, monkey; conditions: read-out: IC50 Live Cells (PCD)
Summary of the method: (§3)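 Cells were seeded so that vehicle wells stayed subconfluent, then treated with a range of test compound concentrations for 4 days. Without permeabilization, they were stained with annexin-V-FITC and propidium iodide and analysed by flow cytometry. Double-negative cells (Q3) were scored as live and Q1+Q2 as programmed death. Vehicle was set to 100% viable and 0% dead. Results are the mean of three independent assays with SEM; group averages and ratios are derived from the IC50s.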

GCT27D.C1 ECC [7] = experiment: Cells with <2N DNA by FACS of permeabilized cells stained with PI; assay type: cell-based, human
Summary of the method: as §2

[8] = tested on: H1-diff (spontaneously differentiated H1 ESCs); experiment: Live cells / PCD by FACS of nonpermeabilized cells stained with annexin-V and PI; assay type: cell-based, human; conditions: read-out: IC50 Live Cells, 4 days
Summary of the method: as §3

[9] = tested on: HFF-1 normal skin fibroblast; experiment: as above; assay type: cell-based, human; conditions: read-out: IC50 Live Cells; HFF-1
Summary of the method: as §3

TERA-2 ECC [10] = experiment: Cells with <2N DNA by FACS of permeabilized cells stained with PI; assay type: cell-based, human; conditions: read-out: IC50 DNA (50% of cells with <2N DNA)
Summary of the method: as §2

WA01/H1 ESC [11] = experiment: Cellular ATP level; assay type: cell-based, human; conditions: read-out: IC50 ATP
Summary of the method: as §1

SCUi24 iPSC [12] = experiment: Cells with <2N DNA by FACS of permeabilized cells stained with PI; assay type: cell-based, human; conditions: read-out: IC50 DNA (50% of cells with <2N DNA)
Summary of the method: as §2

[13] = tested on: human pluripotent cells (ESC, iPSC, ECC lines); experiment: PCD / live cell loss; assay type: cell-based; conditions: ratio of average IC50
Summary of the method: as §3

SCUi24 iPSC [14] = experiment: Live cells / PCD by FACS of nonpermeabilized cells stained with annexin-V and PI; assay type: cell-based, human; conditions: read-out: IC50 Live Cells
Summary of the method: as §3

H1 ESCs = experiment: Immunoblotting of total cell extracts; assay type: cell-based, human
Summary of the method: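 Cells were cultured with 2.5 μM test compound for up to 96 h, and attached plus unattached cells were pooled. Whole-cell RIPA lysates were run on 4–12% Bis-Tris gels, transferred to nitrocellulose and blocked in 5% milk/TBS. Primary antibodies went on overnight at 4°C, followed by infrared secondary antibodies and imager quantitation. Each blot carried untreated U2OS as a shared standard, with Ponceau-S histones for normalization and lighter exposures for quantitation. Adriamycin for 24 h (NTERA-2 1 μM, H108 2 μM) served as a DNA-break control.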

[15] = tested on: HBEC normal lung epithelial; experiment: Cellular ATP level; assay type: cell-based, human; conditions: read-out: IC50 ATP
Summary of the method: as §1

human pluripotent cells = experiment: DNA loss; assay type: cell-based
Summary of the method: as §2

WA09/H9 ESC [16] = experiment: Cells with <2N DNA by FACS of permeabilized cells stained with PI; assay type: cell-based, human
Summary of the method: as §2

[17] = tested on: H108 normal skin fibroblast; experiment: as above; assay type: cell-based, human; conditions: read-out: IC50 DNA (50% of cells with <2N DNA)
Summary of the method: as §2

[18] = tested on: VeroE6 normal kidney epithelial; experiment: as above; assay type: cell-based, monkey; conditions: read-out: IC50 DNA (50% of cells with <2N DNA)
Summary of the method: as §2

GCT27D.C1 ECC [19] = experiment: Live cells / PCD by FACS of nonpermeabilized cells stained with annexin-V and PI; assay type: cell-based, human; conditions: read-out: IC50 Live Cells, 4 days
Summary of the method: as §3

[20] = ratio differentiated/pluripotent
[21] = H1, 2.5 μM WX8, normalized to histones

In the case of `C(=N\Nc1nc(Nc2ccccc2)nc(N2CCOCC2)n1)/c1c[nH]c2ccccc12` [WX8], the “Tumor growth inhibition (TGI)” value ([1]; NTERA-2 tumors, 40 mg WX8/kg daily i.p.) is reported as 71%, the Mouse body weights ([1]; NTERA-2 xenograft mice, 40 mg WX8/kg daily i.p.) is reported as “maintained” and the “Effect on teratocarcinoma xenografts” value ([1]; NTERA-2 xenografts, intraperitoneal injections of WX8) is reported as “Eliminated stem cells and inhibited tumor growth”. It also gave an IC50 [2] of 15 µM, an IC50 (WA09/H9 ESC [3]) of 0.26 µM and an IC50 (NTERA-2 ECC) of 0.48 µM. The IC50 (WA01/H1 ESC [4]) was 2 µM, the IC50 (TERA-2 ECC [5]) was 3 µM and the IC50 [6] was 60 µM. The “Range of sensitivity to WX8-induced cell death (DNA loss), H108/GCT27DC1” value (GCT27D.C1 ECC [7]; [20]) was 700 fold, the IC50 (GCT27D.C1 ECC [7]; read-out: IC50 DNA (50% of cells with <2N DNA), GCT27D.C1 ECC) was 0.2 µM and the IC50 [8] was > 10 µM. It also gave an IC50 [9] of 75 µM, an IC50 (TERA-2 ECC [10]) of 5 µM and an IC50 (WA01/H1 ESC [11]) of 1.6 µM. For the same compound, the IC50 (SCUi24 iPSC [12]) was 1 µM, the “Difference in the initiation of PCD, differentiated vs pluripotent cells” value [13] was 35 fold and the IC50 (SCUi24 iPSC [14]) was 2.5 µM. The CASP3 cleavage (H1 ESCs; H1, 2.5 μM WX8) was < 2%, the PARP cleavage (H1 ESCs; H1, 2.5 μM WX8) was 20% and the “Accumulation of p62 protein” value (H1 ESCs; [21]) was < 2 fold. The “Accumulation of total LC3 protein” value (H1 ESCs; [21]) was 2 fold, the CASP12 cleavage (H1 ESCs; H1, WX8) was < 2% and the “Cleaved CASP7” value (H1 ESCs; H1, WX8) was “not detected”. The IC50 [15] was 6 µM, the “Difference in DNA loss, differentiated vs pluripotent cells” value (human pluripotent cells; ratio of average IC50) was 24 fold and the IC50 (human pluripotent cells; read-out: IC50 DNA loss, on average, average over human pluripotent cells) was 2.8 µM. The “Range of sensitivity to WX8-induced cell death (DNA loss), HBEC/H9” value (WA09/H9 ESC [16]; [20]) was 5 fold, the IC50 (WA09/H9 ESC [16]; read-out: IC50 DNA (50% of cells with <2N DNA), WA09/H9 ESC) was 5 µM and the IC50 [17] was 140 µM. The IC50 [18] was 60 µM and the IC50 (GCT27D.C1 ECC [19]) was 0.28 µM.
